Results from article PMC5421626 (Japanese Journal of Clinical Oncology, 2017).
Read-outs that look alike come from different tables or passages of the source. Where a SMILES comes first, the peptide text is derived from it. [ ]: non-standard residue; d: D form. The star is where a group is joined. dPhe(4-NHCONH2) = NC(=O)Nc1ccc(C[C@@H](N)C(=O)O)cc1; Dihydroorotyl(S) = O=C1C[C@@H](C(=O)*)NC(=O)N1; dPhe(4-Cl) = N[C@H](Cc1ccc(Cl)cc1)C(=O)O; Phe(4-NH2) = Nc1ccc(C[C@H](N)C(=O)O)cc1; d2Nal = N[C@H](Cc1ccc2ccccc2c1)C(=O)O; Lys(iPr) = CC(C)NCCCC[C@H](N)C(=O)O; d3Pal = N[C@H](Cc1cccnc1)C(=O)O

Tests used:
Safety assessment = type: in vivo, human (Japanese patients with prostate cancer); conditions: for incidence of serious AEs / incidence of ADRs / overall incidence of AEs: SAF
How it was run: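 The safety set covered all dosed patients, given a subcutaneous 240 mg initial dose, then 360 or 480 mg maintenance every 84 days for 12 months. Recorded were AEs, serious AEs and ADRs (including injection-site reactions), with AEs graded by NCI-CTCAE v4.0, plus biochemistry, hematology, urinalysis, vital signs and 12-lead ECG. Frequencies were tabulated by MedDRA System Organ Class and Preferred Term.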

serum testosterone [1] = conditions: Study CS18, 3-month regimen, cited from earlier work
[2] = Plasma pharmacokinetics of degarelix; type: in vivo, human (Japanese patients with prostate cancer); conditions: for GMR (95% CI) of Ctrough values between Days 28 and 364: human plasma, LC-MS/MS, geometric mean ratio, PKAS; for Cmax / Tmax: male, human, plasma, sc
How it was run: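 Patients got a subcutaneous 240 mg (40 mg/ml) initial dose, then 360 or 480 mg (60 mg/ml) every 84 days from Day 28, for four doses. Plasma was sampled every 28 days and assayed by validated LC-MS/MS (LOQ 0.5 ng/ml). Ctrough was taken on Days 28, 112, 196, 280 and 364, and GMRs with 95% CIs were compared. In a subset, samples 3 and 7 days after Day 28 gave Cmax and Tmax. Analysis set: PKAS.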

serum testosterone [3] = conditions: Study CL-0003, 1-month regimen, cited from earlier work
[4] = test system: serum prostate-specific antigen (PSA); assay: Serum PSA response and PSA failure, Phase II 3-month degarelix study; type: in vivo, human (Japanese patients with prostate cancer); conditions: FAS; for median percent change in serum PSA level from baseline to Day 364: range −99.9%
How it was run: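 Randomised 1:1 by minimisation, patients got a subcutaneous 240 mg initial dose, then from Day 28 360 or 480 mg (60 mg/ml) every 84 days for four doses. In the full analysis set, percent change in serum PSA from baseline was calculated at Days 28 and 364. PSA failure (relapse) over Days 0–364 was given as a proportion with two-sided 95% CI, and cumulative incidence by Kaplan–Meier.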

serum testosterone [5] = assay: Serum testosterone suppression; type: in vivo, human (Japanese patients with prostate cancer); conditions: completers–FAS
serum PSA = conditions: Study CL-0003, 1-month regimen, cited from earlier work

Compound: CC(=O)N[C@H](Cc1ccc2ccccc2c1)C(=O)N[C@H](Cc1ccc(Cl)cc1)C(=O)N[C@H](Cc1cccnc1)C(=O)N[C@@H](CO)C(=O)N[C@@H](Cc1ccc(NC(=O)[C@@H]2CC(=O)NC(=O)N2)cc1)C(=O)N[C@H](Cc1ccc(NC(N)=O)cc1)C(=O)N[C@@H](CC(C)C)C(=O)N[C@@H](CCCCNC(C)C)C(=O)N1CCC[C@H]1C(=O)N[C@H](C)C(N)=O [degarelix] (Ac-[d2Nal][dPhe(4-Cl)][d3Pal]S[Phe(4-NH2)](Dihydroorotyl(S))[dPhe(4-NHCONH2)]L[Lys(iPr)]P[dA]-NH2)
- patients with AEs related to injection site reactions (Safety assessment; 360 mg group): 50.0%
- incidence of serious AEs (Safety assessment; 360 mg group, 13/76): 17.1%
- incidence of ADRs (Safety assessment; 360 mg group, 68/76): 89.5%
- overall incidence of AEs (Safety assessment; 360 mg group, 72/76): 94.7%
- deaths (patients) (Safety assessment; 360 mg group, suicide after initial dose, before maintenance dose): One
- patients with AEs related to injection site reactions (Safety assessment; 480 mg group): 60.5%
- patients with marked increase (≥480 ms) in QTcF on Day 364 (Safety assessment; 480 mg group, 12-lead electrocardiogram): one
- incidence of serious AEs (Safety assessment; 480 mg group, 7/76): 9.2%
- incidence of ADRs (Safety assessment; 480 mg group, 71/76): 93.4%
- overall incidence of AEs (Safety assessment; 480 mg group, 73/76): 96.1%
- patients who discontinued the treatment because of injection site reactions (Safety assessment; both groups): no patient
- severity of injection site reactions (Safety assessment; both groups, NCI-CTCAE v4.0): mild or moderate (Grade 1 or 2)
- cumulative probability of serum testosterone ≤0.5 ng/ml (serum testosterone [1]; 360 mg group): 89.0%
- cumulative probability of serum testosterone ≤0.5 ng/ml (serum testosterone [1]; 480 mg group): 93.3%
- GMR (95% CI) of Ctrough values between Days 28 and 364 ([2]; 360 mg group): 1.258 (1.114–1.421)
- GMR (95% CI) of Ctrough values between Days 28 and 364 ([2]; 480 mg group): 1.752 (1.589–1.932)
- steady state of plasma concentration ([2]; both dose groups (360 and 480 mg every 84 days)): did not achieve steady state by Day 364
- Cmax ([2]; 360 mg): 74.7 ± 30 ng/mL
- Tmax ([2]; 360 mg): 71.3 h
- Cmax ([2]; 480 mg): 98.5 ± 31.7 ng/mL
- Tmax ([2]; 480 mg): 70.8 h
- cumulative probability of serum testosterone ≤0.5 ng/ml (serum testosterone [3]; 80 mg maintenance-dose group): 94.5%
- cumulative probability of serum testosterone ≤0.5 ng/ml (serum testosterone [3]; 160 mg maintenance-dose group): 95.2%
- median percent change in serum PSA level from baseline to Day 28 ([4]; 360 mg group (after 240 mg initial dose)): −70.4%
- proportion of patients with PSA failure (serum PSA relapse) from baseline to Day 364 ([4]; 360 mg group): 2.7%
- median percent change in serum PSA level from baseline to Day 364 ([4]; 360 mg group, −51.3%): −95.05%
- median percent change in serum PSA level from baseline to Day 28 ([4]; 480 mg group (after 240 mg initial dose)): −79.9%
- proportion of patients with PSA failure (serum PSA relapse) from baseline to Day 364 ([4]; 480 mg group): 1.3%
- median percent change in serum PSA level from baseline to Day 364 ([4]; 480 mg group, −44.0%): −96.43%
- proportion of patients with a serum testosterone level ≤0.5 ng/ml from Days 28 to 364 (serum testosterone [5]; 360 mg group, 95% CI 76.85–94.45%): 87.50%
- proportion of patients with a serum testosterone level ≤0.5 ng/ml from Days 28 to 364 (serum testosterone [5]; 480 mg group, 95% CI 89.92–99.65%): 97.10%
- percent change in PSA at Day 28 (serum PSA; 80 mg maintenance-dose group): –80.14%
- percent change in PSA at Day 28 (serum PSA; 160 mg maintenance-dose group): –79.52%
